A selection: hits, their analogues and other compounds. The true share with any hit is near 4.1%.
H9c2 TAG inh = inhibitors of triacylglycerol accumulation; H9c2 cells, Nile Red lipid (TAG) fluorescence; cells loaded with 200 µM oleic acid; inhibition, % at 12.5 µM; hit rate 0.66% among 230,000;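 active = pattern-corrected inhibition of lipid staining of at least 50% with the nuclear-stain viability signal not falling by more than 50%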;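 note: 0% = DMSO wells and 100% = triacsin C control wells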
Efflux pump mplx = antifungal efflux pump inhibition, Nile Red retention. hit rate 0.44% among 330,000. AID 485275. inhibition, % at 10 µM. S. cerevisiae Candida pump triplex;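 active = plate passing quality check with inhibition over a set limit, or well fluorescence over plate mean plus 4 SD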;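 note: Nile Red retained in pooled yeast measured as flow cytometry median fluorescence; 0% = buffer negative control and 100% = Enniatin B positive control; higher means more Nile Red kept so more efflux inhibition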
SMARCA2 act = increases SMARCA2 function in MMTV reporter cells; hit rate 1% among 370,000; AID 652017; activation, % at 9.1 µM; MG213 cells, MMTV-luciferase reporter, dexamethasone, overnight; in the data active = activation above about 7.8%;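 note: 0% = vehicle wells and 100% = reference activator wells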
AHR activator = activates the human aryl hydrocarbon receptor; AHR-responsive luciferase reporter cells, luminescence; activation, % at 5 µM; hit rate 2.5% among 320,000; in the data active = activation above about 47%;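 note: 0% = vehicle wells and 100% = reference agonist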
Target sequence (P35869 whole entry, looked up): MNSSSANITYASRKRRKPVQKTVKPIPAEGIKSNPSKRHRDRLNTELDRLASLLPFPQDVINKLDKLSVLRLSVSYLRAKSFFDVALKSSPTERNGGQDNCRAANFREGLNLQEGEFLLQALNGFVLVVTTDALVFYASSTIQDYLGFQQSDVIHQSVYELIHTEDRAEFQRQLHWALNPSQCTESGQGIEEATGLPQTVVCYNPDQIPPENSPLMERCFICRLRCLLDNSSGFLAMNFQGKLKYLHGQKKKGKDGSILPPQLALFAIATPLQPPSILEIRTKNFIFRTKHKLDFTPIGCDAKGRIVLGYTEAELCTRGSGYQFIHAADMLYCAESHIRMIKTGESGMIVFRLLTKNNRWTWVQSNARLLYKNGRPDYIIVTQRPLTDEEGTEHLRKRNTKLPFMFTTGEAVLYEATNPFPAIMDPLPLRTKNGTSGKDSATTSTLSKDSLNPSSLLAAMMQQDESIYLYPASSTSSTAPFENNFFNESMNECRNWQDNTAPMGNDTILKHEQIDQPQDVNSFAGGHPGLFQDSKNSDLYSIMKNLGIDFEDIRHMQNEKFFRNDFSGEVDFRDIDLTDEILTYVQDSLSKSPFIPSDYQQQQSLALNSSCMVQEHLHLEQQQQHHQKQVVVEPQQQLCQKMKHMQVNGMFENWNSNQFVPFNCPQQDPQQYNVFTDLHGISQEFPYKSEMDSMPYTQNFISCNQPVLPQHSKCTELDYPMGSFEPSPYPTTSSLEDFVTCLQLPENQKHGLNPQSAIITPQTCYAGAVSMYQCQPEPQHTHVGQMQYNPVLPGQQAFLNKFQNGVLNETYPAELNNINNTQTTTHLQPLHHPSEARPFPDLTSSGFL
Tb MetRS inh = blocks T. brucei methionyl-tRNA synthetase activity; purified T. brucei MetRS, ATP depletion, Kinase-Glo luminescence; inhibition, % at 11.9 µM; hit rate 0.4% among 360,000; AID 624268;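 active = inhibition above a per-plate cutoff of the control wells' mean inhibition plus 3 SD, cut at about 5.5% in these data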;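 note: 0% = DMSO wells median and 100% = median of wells with control inhibitor compound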
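Test system – parasite MetRS enzyme · Reagent – substrates ATP, L-methionine and bulk Escherichia coli tRNA · Doses – 11.9 µM compound single dose, 0.9% DMSO · Times – 15 min enzyme-compound preincubation, 2 h reaction, 10 min detection, 25 °C · Signal – Kinase-Glo luminescence, ATP depletion format · Controls – DMSO-only wells as low control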
Tb MetRS conf = confirmation of Trypanosoma brucei MetRS inhibitors. shares compounds with Tb MetRS inh. T. brucei MetRS enzyme, luminescence (ATP depletion). inhibition, % at 11.9 µM. hit rate 93% among 1,400; in the data active = inhibition above about 7%
Jurkat tox = kills Jurkat cells in T. brucei MetRS counterscreen. shares compounds with Tb MetRS inh. Jurkat cells viability, ATP luminescence. inhibition, % at 8.3 µM. hit rate 12% among 1,400. AID 624413; in the data active = inhibition above about 15%;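 note: 0% = vehicle and 100% = reference inhibitor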
Tb MetRS inh FP = T. brucei MetRS inhibition, orthogonal assay; hit rate 44% among 1,400; inhibition, % at 11.9 µM; purified T. brucei MetRS, fluorescence polarization; shares compounds with Tb MetRS inh; in the data active = inhibition above about 17%;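 note: 0% = vehicle wells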
TAG conf = triacylglycerol accumulation inhibition, confirmation. inhibition, % at 12.5 µM. shares compounds with H9c2 TAG inh. H9c2 lipid accumulation, Nile Red fluorescence; cells loaded with 200 µM oleic acid. hit rate 71% among 990;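 active = mean inhibition across replicates of 40% or more; inactive = mean inhibition below 40%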;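 note: plate controls were DMSO only wells for no effect and Triacsin C treated wells for full effect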
SMARCA2 act conf = SMARCA2 activation, confirmation screen | hit rate 30% among 3,500 | MG213 cells, MMTV-luciferase with dexamethasone, luminescence, overnight; MG213 cells expressing E1A, Rb sequestered; DMSO wells 0%, reference activator 100% | activation, % at 9.1 µM | shares compounds with SMARCA2 act;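 active = activation above its plate's cutoff, the mean activation of tested wells plus 3 SD, cut at about 7.9% in these data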
GAL4-VP16 Luc = GAL4-VP16 reporter activation counter-screen. AID 686939. hit rate 41% among 3,500. activation, % at 9.1 µM. shares compounds with SMARCA2 act. HEK293 GAL4-VP16 pG5luc reporter, luciferase luminescence; scaled: DMSO wells 0%, SAHA wells 100%;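 active = activation above the solvent-only control well mean plus 3 SD, averaged across control plates, cut at about 5.2% in these data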
* = called active by the depositor; x = no result shown; ! = not active in a repeat.

SMILES	H9c2 TAG inh	Efflux pump mplx	SMARCA2 act	AHR activator	Tb MetRS inh	TAG conf	others
COc1cc(OC)c(-c2nn3c(-c4ccco4)nnc3s2)cc1OC	54*	x	-1	x	-1	38
COc1ccc(C(=O)N=c2sc3c(C)ccc(OC)c3n2C)cc1OC	0	0	6	21	0	x
Cc1cccc(NC(=O)/C=C/c2ccc([N+](=O)[O-])s2)c1	x	0	2	29	0	x
Nn1c(SCC(=O)Nc2ccccc2-c2ccccc2)nnc1-c1cc(-c2ccc(F)cc2)n[nH]1	x	x	-3	x	x	x
CC(C)(C)N(Cc1cn(Cc2ccccc2)nn1)S(=O)(=O)c1ccccc1Br	x	x	3	x	x	x
Cc1ccc(C(=O)C2CCN(CC(=O)N(C)C3CCCCC3)CC2)cc1	x	x	-7	x	x	x
Cc1ccc(-c2cnc(C(O)c3ccc(Cl)c(F)c3)[nH]2)cc1 (stereo not drawn)	-17	x	x	x	1	x
COc1ccc(OCCN2C(=O)c3ccccc3C2=O)cc1	-12	0	2	-4	-1	x
COc1ccc(Nc2nc3cc(-c4sccc4C)sc3c(=O)n2C)cc1OC	57*	x	9.3*	x	0	71*	SMARCA2 act conf=4;GAL4-VP16 Luc=8.4*
CCOC(=O)[C@H]1[C@H]2COc3ccc(C)cc3[C@@H]2N2C(=O)c3cc(Br)ccc3NC(=O)[C@@]12C	67*	0	0	12	0	77*
COC(=O)C1=C(C)N(C)C(=NCC2CC2)NC1CCc1ccccc1 (stereo not drawn)	x	x	-1	x	x	x
C[C@@]12C(=O)Nc3ccc(Br)cc3C(=O)N1[C@H]1c3cc(Br)ccc3OC[C@@H]1[C@@H]2c1ccccc1	73*	1	-1	4	0	62*
Cc1sc(NC(=O)/C=C/C(=O)O)c(C(N)=O)c1-c1ccc(C(C)(C)C)cc1	x	0	-2	0	-1	x
Oc1cccc(Nc2nc(O)c(/C=C3\C=Nc4ccccc43)s2)c1	1	0	11*	23	17*	x	Tb MetRS conf=21*;Jurkat tox=5;Tb MetRS inh FP=28*;SMARCA2 act conf=15*;GAL4-VP16 Luc=6.5*
C[C@H]1CN(c2ccc(N3CCN(C(=O)OC(C)(C)C)C[C@@H]3C)cc2C#N)CCN1Cc1ccccc1	x	x	6	x	x	x
CC(C)C[C@@H](CN1CCCC1CN1C(=S)NC[C@@H]1Cc1ccc(O)cc1)N1C[C@H](Cc2ccccc2)N(CC2CCCCC2)C1=S (stereo partly drawn)	53*	x	6	x	0	73*
COC(=O)C1=C(C)N(Cc2cccc(C(F)(F)F)c2)C(=NCc2ccc(OC)cc2)NC1c1ccccc1C(F)(F)F (stereo not drawn)	x	x	-4	x	x	x
Cc1cc(=O)oc2cc(NC(=O)c3cccc(Br)c3)ccc12	69*	0	0	8	0	52*
CC(=O)N1CCc2cc(S(=O)(=O)NC3CCN(C(=O)CCl)CC3)ccc21	x	x	5	x	x	x
CCC(C)(C)NC(=O)C(c1ccc(C)cc1)N(Cc1ccco1)C(=O)CCC(=O)Nc1nccs1 (stereo not drawn)	66*	0	0	-1	-1	65*
Cc1ccc(CN2CCC(c3nc4ccc(Cl)cc4[nH]3)CC2)cc1	x	0	6	2	8.2*	x	Tb MetRS conf=25*;Jurkat tox=12;Tb MetRS inh FP=8
COC(=O)[C@H](Cc1ccccc1)NC(=O)[C@H]1O[C@@H](n2cnc3c(=O)[nH]c(N)nc32)[C@H](O)[C@@H]1O	x	x	-2	x	x	x
CC(=O)N1CCCN(S(=O)(=O)c2ccc3c(c2)n(C)c(=O)c(=O)n3C)CC1	x	x	5	x	x	x
O=C(c1cnn2c1NC(c1ccc(Br)cc1)CC2C(F)(F)F)N1CCN(C23CC4CC(CC(C4)C2)C3)CC1 (stereo not drawn)	54*	0	-3	0	0	55*
COc1ccc(-c2cc(CNc3nc(NC(C)C)nc4cc(-c5ccccc5)sc34)on2)cc1	96*	x	12*	x	0	79*	SMARCA2 act conf=3;GAL4-VP16 Luc=4
SMILES	H9c2 TAG inh	Efflux pump mplx	SMARCA2 act	AHR activator	Tb MetRS inh	TAG conf	others
C[C@@H]1ON(C)[C@H]2C[C@H]3c4[nH]c5c(-c6ccc(Cl)cc6)cccc5c4CCN3C(=O)[C@@H]12	x	x	-2	x	x	x
CSC[C@H]1CN(c2ccccc2)C(=O)[C@@H]1CC(=O)Nc1ccc(Br)cc1	2	x	5	x	21*	x	Tb MetRS conf=36*;Jurkat tox=2;Tb MetRS inh FP=11
O=C(COC(=O)c1nc(Cl)ccc1Cl)Nc1ccc(Cl)cn1	9	0	-1	43	0	x
Oc1ccc(/C=N/Nc2ccnc3cc(Cl)ccc23)c(O)c1	10	0	15*	2	14*	x	Tb MetRS conf=22*;Jurkat tox=55*;Tb MetRS inh FP=47*;SMARCA2 act conf=18*;GAL4-VP16 Luc=2
Cc1ccc(-c2csc(NC(=O)CSc3nc4ccccc4c(=O)n3CCCN(C)C)n2)cc1	70*	0	10*	3	0	83*	SMARCA2 act conf=7;GAL4-VP16 Luc=1
C(=C\c1ccccc1)/CSc1nnc(Cc2cccs2)n1-c1ccccc1	x	x	-1	x	x	x
COC(=O)Nc1nc2ccc(SC(C)C)cc2[nH]1	52*	0	1	25	-1	61*
O=C(Cc1ccccc1)N/N=C/c1cccn1-c1ccc([N+](=O)[O-])cc1	x	1	-2	3	13*	x	Tb MetRS conf=34*;Jurkat tox=-2;Tb MetRS inh FP=17
CCOc1ccccc1C1C(C#N)=C(N)Oc2cc(N)ccc21 (stereo not drawn)	x	0	-1	-3	1	x
COc1cccc(/C=C2/Sc3ccc(C(=O)NC4CC4)cc3NC2=O)c1	x	x	-5	x	x	x
COc1ccc(-c2ccc3[nH]c4c(c3c2)CCN2C(=O)[C@@H]([C@H](C)O)[C@@H](N(C)C(=O)Nc3cc(Cl)cc(Cl)c3)C[C@@H]42)cc1	62*	x	-6	x	7.8*	63*	Tb MetRS conf=11*;Jurkat tox=13;Tb MetRS inh FP=12
Cc1ccc2nc(/C(C#N)=C\c3cc(O)ccc3[N+](=O)[O-])[nH]c2c1	-14	0	2	25	14*	x	Tb MetRS conf=38*;Jurkat tox=-7;Tb MetRS inh FP=9

Screening data (PubChem)
